According to ChEMBL document CHEMBL1126098, “Synthesis and SAR of 6-substituted purine derivatives as novel selective positive inotropes” (J Med Chem, 1992):
Calls of active or inactive are those of the source. No cut-off for these calls is given here.

Experiments:
Canis familiaris [1] = organism: Canis familiaris; test: dP/dt max was determined in dog; type: functional, Canis lupus familiaris; parameters: unit not given beside the values
Method in brief: (§1)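 Adult mongrel dogs anesthetized with sodium pentobarbital (45 mg/kg ip) and artificially respired. MAP measured via cannulated femoral artery; HR from cardiotachometer; LV +dP/dtmax via Millar catheter; CF by Walton Brodie strain gauge on right ventricle (baseline tension 100 g). Compound in 10% DMF/saline or HCl salt, infused iv into femoral vein over 5 min per step. Each step given at peak of the prior one; three to four increasing doses. Response expressed as % change from predrug control; n = 1–5 dogs.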

[2] = In vitro changes in contractile force (CF) quantitated by determining the maximal increase in isometric tension by using ferret papillary muscle; type: functional, Mustela putorius furo, Muscle tissue
Method in brief: (§2)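 Isolated ferret papillary muscle in Tyrode's solution with timolol (1×10^-7 M), equilibrated 2 h. Compound diluted from 1×10^-2 M DMSO stock and added at serially increasing concentrations, up to 10 μM. Isometric tension read 15 min after each addition. Result is maximal increase as % of control tension, from mean of n ≥ 3.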

Canis familiaris [3] = test: Cardiac force in dog after administering ca. 1.875 mg/Kg drug intravenously.; type: functional, Canis lupus familiaris; parameters: unit not given beside the values; method in brief: as §1
Canis familiaris [4] = test: Heart rate in dog after administering ca. 1.875 mg/Kg drug intravenously; type: functional, Canis lupus familiaris; method in brief: as §1
Canis familiaris [5] = test: Mean arterial blood pressure in dog after administering ca. 1.875 mg/Kg drug intravenously.; type: functional, Canis lupus familiaris; parameters: unit not given beside the values; method in brief: as §1
[6] = Relative change in CF was determined by calculating the effective concentration that produced a 50% of maximum increase in tension; type: functional, Mustela putorius furo
Method in brief: (§3)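 Ferret papillary muscle in Tyrode's solution with timolol (1×10^-7 M); compound given at cumulative serially increasing concentrations, each read at 15 min. EC50 is the concentration giving 50% of that compound's own maximal tension increase. Estimated graphically from mean data, n ≥ 3.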

Mustela putorius furo = organism: Mustela putorius furo; test: In vitro changes in contractile force (CF) quantitated by determining the maximal increase in isometric tension by using ferret papillary muscle.; type: functional, tissue-based; settings: Muscle tissue; method in brief: as §2
[7] = Relative change in CF was determined by calculating the effective concentration that produced a 50% of maximum increase in tension.; type: functional, Mustela putorius furo; method in brief: as §3
Canis familiaris [8] = test: Effective dose required to produce 50% increase of cardiac force in dog after administering ca. 1.875 mg/Kg drug intravenously; type: functional; settings: Canis lupus familiaris, iv; method in brief: as §1

SMILES | EC50 [6] [nM] | EC50 [7] | dP/dt max (Canis familiaris [1]) | Max [2] [%] | Cardiac force (Canis familiaris [3]) | Heart rate (Canis familiaris [4]) | MAP (Canis familiaris [5]) | Max (Mustela putorius furo) | ED50 (Canis familiaris [8]) [mg/kg]
OC(COc1ncnc2c1ncn2C1CCCCO1)CN1CCN(C(c2ccccc2)c2ccccc2)CC1 (stereo not given) | – | Not Active | 13 | – | 24 | 0 | -2 | inactive | –
N#Cc1cc2c(OCC(O)CN3CCN(C(c4ccccc4)c4ccccc4)CC3)cccc2[nH]1 (stereo not given) | 500 | – | 88 | 131 | 98 | -12 | -21 | – | 0.43
Cn1cnc2c(SCC(O)CN3CCN(C(c4ccc(F)cc4)c4ccc(F)cc4)CC3)ncnc21 (stereo not given) | 600 | – | 11 | 142 | 50 | -2 | -6 | – | 1.9
OC(CSc1ncnc2c1ncn2-c1ccccc1)CN1CCN(C(c2ccc(F)cc2)c2ccc(F)cc2)CC1 (stereo not given) | – | Not Active | 5 | – | 12 | 4 | -3 | inactive | –
CCN(CC(O)CN1CCN(C(c2ccc(F)cc2)c2ccc(F)cc2)CC1)c1[nH]cnc2ncnc1-2 (stereo not given) | – | Not Active | 16 | – | 13 | 2 | 5 | inactive | –
O=S(=O)(O)OC(CSc1[nH]cnc2ncnc1-2)CN1CCN(C(c2ccc(F)cc2)c2ccc(F)cc2)CC1 (stereo not given) | 390 | – | 110 | 57 | 159 | 6 | 6 | – | 0.26
Cc1nc(SCC(O)CN2CCN(C(c3ccc(F)cc3)c3ccc(F)cc3)CC2)c2[nH]cnc2n1 (stereo not given) | – | – | 17 | – | 23 | 1 | 1 | – | –
OC(CSc1[nH]cnc2ncnc1-2)CN1CCN(C(c2ccccc2)(c2ccccc2)c2ccccc2)CC1 (stereo not given) | – | Not Active | 23 | – | 22 | 4 | -14 | inactive | –
Nc1nc(SCC(O)CN2CCN(C(c3ccc(F)cc3)c3ccc(F)cc3)CC2)c2[nH]cnc2n1 (stereo not given) | 1900 | – | 38 | 74 | 74 | 12 | -9 | – | 0.85
OC(COc1ncnc2c1ncn2C1CCCCO1)CN1CCN(C(c2ccc(F)cc2)c2ccc(F)cc2)CC1 (stereo not given) | – | Not Active | 38 | – | 34 | 9 | -5 | inactive | –
COc1cc(OC)c(C(=O)OC(CSc2[nH]cnc3ncnc2-3)CN2CCN(C(c3ccc(F)cc3)c3ccc(F)cc3)CC2)c(OC)c1 (stereo not given) | – | Not Active | 15 | – | 17 | 3 | 0 | inactive | –
OC(CSc1[nH]cnc2ncnc1-2)CN1CCN(C(c2ccc(Cl)cc2)c2ccc(Cl)cc2)CC1 (stereo not given) | – | – | 99 | – | 151 | -4 | 9 | – | 0.33
CC(=O)OC(CNc1[nH]cnc2ncnc1-2)CN1CCN(C(c2ccc(F)cc2)c2ccc(F)cc2)CC1 (stereo not given) | 2100 | – | 70 | 45 | 144 | -12 | -26 | – | 0.27

More lines, main results first:

EC50 [6] [nM] | EC50 [7] | SMILES | dP/dt max (Canis familiaris [1]) | Max [2] [%] | Cardiac force (Canis familiaris [3]) | Heart rate (Canis familiaris [4]) | MAP (Canis familiaris [5]) | Max (Mustela putorius furo) | ED50 (Canis familiaris [8]) [mg/kg]
170 | – | CC(C)(C)C(=O)OC(CSc1[nH]cnc2ncnc1-2)CN1CCN(C(c2ccc(F)cc2)c2ccc(F)cc2)CC1 (stereo not given) | 24 | 43 | 12 | 4 | -5 | – | –
440 | – | OC(CSc1[nH]cnc2ncnc1-2)CN1CCN(C(c2ccccc2)c2ccc(Cl)cc2)CC1 (stereo not given) | 75 | 242 | 100 | -4 | 2 | – | 0.49
500 | – | OC(CNc1[nH]cnc2ncnc1-2)CN1CCN(C(c2ccc(F)cc2)c2ccc(F)cc2)CC1 (stereo not given) | 83 | 86 | 154 | 2 | -2 | – | 0.28
1000 | – | OC(CSc1[nH]cnc2ncnc1-2)CN1CCN(C(c2ccc(C(F)(F)F)cc2)c2ccc(C(F)(F)F)cc2)CC1 (stereo not given) | 47 | 47 | 71 | 0 | 5 | – | –
1100 | – | OC(CSc1[nH]cnc2ncnc1-2)CN1CCN(C(c2ccccc2)c2ccccc2)CC1 (stereo not given) | 60 | 249 | 86 | -1 | -12 | – | 0.63
– | Not Active | OC(CSc1[nH]cnc2ncnc1-2)CN1CCN(Cc2ccccc2)CC1 (stereo not given) | 34 | – | 30 | 0 | 1 | inactive | –
700 | – | CC(=O)OC(CSc1[nH]cnc2ncnc1-2)CN1CCN(C(c2ccc(F)cc2)c2ccc(F)cc2)CC1 (stereo not given) | 62 | 248 | 145 | -4 | -12 | – | 0.3
1600 | – | OC(CSc1[nH]cnc2ncnc1-2)CN1CCN(C(c2ccc(Cl)cc2Cl)c2ccc(Cl)cc2Cl)CC1 (stereo not given) | 47 | 49 | 69 | 6 | -10 | – | 0.9
3400 | – | OC(CSc1[nH]cnc2ncnc1-2)CN1CCN(C(c2cccc(C(F)(F)F)c2)c2cccc(C(F)(F)F)c2)CC1 (stereo not given) | 46 | 106 | 68 | -6 | 8 | – | 1.1
300 | – | OC(CSc1ncnc2[nH]cnc12)CN1CCN(C(c2ccc(F)cc2)c2ccc(F)cc2)CC1 (stereo not given) [CARSATRIN] | 150 | 189 | 224 | 0 | -5 | – | 0.15
500 | – | COc1ccc(C(c2ccc(OC)cc2)N2CCN(CC(O)CSc3[nH]cnc4ncnc3-4)CC2)cc1 (stereo not given) | 18 | 98 | 45 | -2 | -7 | – | –
470 | – | OC(CSc1[nH]cnc2ncnc1-2)CN1CCN(C(c2ccc(Br)cc2)c2ccc(Br)cc2)CC1 (stereo not given) | 108 | 64 | 148 | -2 | 11 | – | 0.31
